MrgX1 allo act: allosterically activates human MrgX1 receptor signaling. MrgX1-HEK293, Fluo-4 calcium flux, FDSS; hits give high values. Q96LB2. B-score at 10 µM. 310,000 tested, 0.63% active;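 active means plate-corrected calcium response at least 3 library SD above typical, normal starting fluorescence, not activating the receptor alone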;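 further: compound read alongside a low EC10 to EC30 dose of BAM8-22 agonist; peak minus trough fluorescence over baseline measured at the second addition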
Target sequence (Q96LB2 whole entry, looked up): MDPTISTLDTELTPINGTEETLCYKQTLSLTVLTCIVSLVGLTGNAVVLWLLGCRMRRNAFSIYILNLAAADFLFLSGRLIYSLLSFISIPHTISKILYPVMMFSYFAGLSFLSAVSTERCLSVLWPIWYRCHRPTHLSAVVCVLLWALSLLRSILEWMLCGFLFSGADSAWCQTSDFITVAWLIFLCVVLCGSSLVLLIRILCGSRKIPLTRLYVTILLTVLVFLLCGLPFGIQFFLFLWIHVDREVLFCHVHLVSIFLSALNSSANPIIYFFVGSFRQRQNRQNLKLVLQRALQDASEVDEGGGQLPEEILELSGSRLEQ
MrgX1 ag: human MrgX1 receptor agonism, primary screen; MrgX1-HEK293 cells, Fluo-4 calcium fluorescence, agonist mode; hits give high values; B-score at 10 µM; 310,000 tested, 0.44% active; AID 588627;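 active means calcium response B-score plate-corrected fluorescence ratio at least 3 library SD, with starting fluorescence B-score inside 5 SD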
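Test system: HEK293 cells stably expressing human MrgX1 receptor; Input: fifteen thousand cells per well; Dosing: compound delivered in addition one of three; Schedule: overnight seeding, then 1 h dark dye loading; Technique: Fluo-4 NW calcium fluorescence; Measure: B-scored fluorescence response ratio; Controls: positive and negative controls per plate.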
RGS4 block: inhibitors of human RGS4 | P49798 | HEK293 M3R/RGS4 inducible, Fluo-4 calcium flux; hits give high values; triggered by carbachol at its EC20 | 310,000 tested, 0.45% active | B-score at 10 µM | AID 463165;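 active means B-score, a plate-corrected calcium signal, over three deviations above library mean, with baseline fluorescence within five deviations of library mean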;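 further: RGS4 expression induced by doxycycline in cells with stable M3 receptor; B-score is computed from the integrated fluorescence ratio over baseline after carbachol; higher B-score means a larger calcium signal and so more RGS4 inhibition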
Target sequence (P49798 whole entry, looked up): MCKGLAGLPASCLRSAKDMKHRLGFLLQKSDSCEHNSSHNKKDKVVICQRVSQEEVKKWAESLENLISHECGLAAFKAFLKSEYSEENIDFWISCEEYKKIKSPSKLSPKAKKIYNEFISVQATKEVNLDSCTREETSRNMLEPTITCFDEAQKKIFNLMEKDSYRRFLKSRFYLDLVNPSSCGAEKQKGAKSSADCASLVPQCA
MrgX1 antagonist: blocks BAM8-22 activation of human MrgX1 receptor; B-score at 10 µM; AID 588676; Q96LB2; MRGX1-HEK293 calcium flux, Fluo-4, BAM8-22 antagonism; hits give low values; 310,000 tested, 1.3% active;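 active means calcium-response B-score plate-corrected more than 3 library SD below zero, starting fluorescence within 5 deviations, no agonist response on first addition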;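 further: peak minus trough fluorescence over baseline after final BAM8-22 challenge near maximal dose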
RGS4 pot: potentiators or activators of RGS4; 310,000 tested, 0.92% active; B-score at 10 µM; HEK293 M3R/inducible RGS4, carbachol calcium flux Fluo4; hits give low values;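 active means B-score of the integrated calcium signal more than 4 SD below the library mean, with starting fluorescence not abnormally high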;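 further: negative B-score means reduced calcium response which marks RGS4 activation or potentiation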
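Assay system: HEK293 FlpIn-TREx cells, stable M3R, doxycycline-inducible RGS4 / Probe or stimulus: carbachol, ECmax concentration / Times: overnight RGS4 induction, 30 min dye load 37 °C, 20 min compound RT / Signal: kinetic calcium fluorescence imaging with Fluo4-AM dye, 2 µM / Measure: Agonist-evoked peak-minus-minimum fluorescence over baseline, integrated ratio, B score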
Of the large screens only hits and unclear results are named; the others gave an inactive call. Shown are actives, neighbours in structure and some others; about 3.5% of the full set was active somewhere.

O=C(/C(=C(\[O-])c1ccccc1)[n+]1ccc2ccccc2c1)c1ccccc1	none
CC(C)C(C(=O)O)N1C(=O)/C(=C/C=C/c2ccco2)SC1=S (centres undefined)	MrgX1 antagonist -5.3
Cc1nc(NCCc2ccc(F)cc2)c(C#N)c(C)c1[N+](=O)[O-]	MrgX1 ag 38
C/C(=C\C(=O)c1ccc(Br)cc1)Nc1cccc(Cl)c1	RGS4 pot -8.09
C#CCOCCOCCOCCNc1nc(N2CCN(C(=O)[C@H](Cc3ccc(O)cc3)n3cc([C@@H](N)CC(C)C)nn3)CC2)nc(N2CCN(C(=O)[C@H](Cc3ccc(O)cc3)n3cc([C@@H](N)CC(C)C)nn3)CC2)n1	none
COc1cc(C(=O)Nc2ccc3c(c2)Cc2ccccc2-3)cc(OC)c1OC	none
CC(=O)Nc1cc(C(=O)N2CCc3ccccc3C2)ccc1Sc1ccc(Cl)cc1	RGS4 pot -8
Cc1ccc(S(=O)(=O)N2[C@@H](c3ccc(Cl)cc3)C(C(=O)O)=CC[C@H]2c2cccc(Cl)c2)cc1	MrgX1 ag 30.2 (no result: RGS4 block, RGS4 pot)
CC1=CC2=NC(=O)/C(=C\c3cc(C)n(-c4ccccc4F)c3C)C(=N)N2O1	none
Fc1ccc2[nH]c3c(N4CCN(C5CCCCC5)CC4)ncnc3c2c1	RGS4 pot -7.6
CCN1/C(=C/C=C/C=C/C=C/c2sc3ccccc3[n+]2CC)Sc2ccccc21	MrgX1 antagonist -5.07
Cc1ccc(NC(=O)c2ccc(C(C)(C)C)cc2)cc1-n1cnnn1	none
Cc1cc(C(=O)OCC(=O)c2cccs2)c2ccccc2n1	none
Cc1ccc2nc(-c3ccccc3)nc(SC(C)C(=O)NCc3cccs3)c2c1 (centres undefined)	MrgX1 antagonist -7.26
CCN1CCN(C(=O)c2ccc(Cl)c(S(=O)(=O)N3CCCCCC3)c2)CC1	none
C/C(CCC(C)C)=N\Nc1cc(C)c2ccccc2n1	MrgX1 allo act 10
C#CCN1C(=O)S/C(=C\c2ccc(-c3ccc(C(=O)O)cc3C)o2)C1=O	MrgX1 allo act 8.07
CCC(O)CNc1nc(SC)nc2sc3c(c12)CCN(C)C3 (centres undefined)	RGS4 pot -7.15
COCCN=c1scc(-c2cccs2)n1/N=C(\C)c1ccco1	MrgX1 allo act 15
CCCCn1nc(C(=O)Oc2ccc3c(C)cc(=O)oc3c2)c2ccccc2c1=O	MrgX1 antagonist -6.6
CC(=O)Cc1nsc(NC(=O)c2ccc(-c3ccc(Cl)cc3Cl)o2)n1	none
COc1ccc(C(C(=O)NC2CCCC2)N(C(=O)c2snc(C(N)=O)c2N)c2cccc(O)c2)cc1 (centres undefined)	MrgX1 allo act 6.5
COC(=O)c1ccc(/C(O)=C(\C#N)c2nc3ccccc3s2)cc1	MrgX1 ag 28.1
CCS(=O)(=O)C1=NN2C(=N)/C(=C\c3ccc(OC(=O)c4ccco4)c(OC)c3)C(=O)N=C2S1	none
O=C(C1CC1)N1N=C(c2ccccc2)CC1(O)C(F)(F)F (centres undefined)	none
CCCn1c(NCc2ccccn2)nc2ccccc21	none
CC(C)(C)c1ccc(C(=O)NC(=S)NNC(=O)COc2ccccc2)cc1	MrgX1 ag 45, RGS4 pot -7.5
CC/C(=N\N=C(/CC)c1ccccc1N)c1ccccc1N	none
O=C(/C(=C(\[O-])c1ccccc1)[n+]1ccc2ccccc2c1)c1ccc([N+](=O)[O-])cc1	MrgX1 antagonist -5.65
Cc1ccccc1OCC(=O)N1CCc2ccccc2C1	none
CC(=O)N(c1ccccc1)C1CCCC1	none
Cc1ccc(C)c(NC(=S)N(C)CCO)c1	none
CC(NC(=O)Cc1ccc(NC2=NC3CS(=O)(=O)CC3S2)cc1)c1ccccc1 (centres undefined)	none
Cc1cc(C)c(S(=O)(=O)N2CCN(C(=O)N3CCOCC3)CC2)c(C)c1	none
CCN(CC(=O)N1CCCC1)S(=O)(=O)c1ccccc1	none
COc1ccc(C(CCN2CCCCC2)c2c(OC)cc(OC)c3c(-c4ccccc4)cc(=O)oc23)cc1 (centres undefined)	MrgX1 allo act 14
COc1cccc(NC(=O)Nc2ccc3c(c2)nc(C)n3C)c1	none
COc1cccc(N2CCN(C(=O)c3cc4c(=O)n(Cc5ccccc5)ccc4nc3C)CC2)c1	none
Cc1ccc(/C=C/C(=O)c2ccccc2O)cc1	none
Cc1ccc(S(=O)(=O)NC(C(=O)Oc2ccc3c(C)c(Cl)c(=O)oc3c2)c2ccccc2)cc1 (centres undefined)	none
NCCCCCc1nnc(SCc2ccc(Cl)cc2Cl)o1	none
Cc1ccc(C(O)c2ccncc2)cc1 (centres undefined)	none
CCN(CC)S(=O)(=O)c1cc(NC(=O)COc2ccc(C#N)cc2OC)ccc1C	MrgX1 antagonist -6.8
C(=C\c1ccc2ccccc2n1)/c1ccccc1	none
O=C(Nc1ccc(-c2cn3c(n2)SCC3)cc1)c1ccc2ccccc2n1	RGS4 pot -7.4
CCOc1ccc(C(=O)NCCCN(CC)CC)cc1	MrgX1 antagonist -5.39
CC(=O)c1ccc(-c2ccc(/C=C(/Sc3n[nH]c(C)n3)C(=O)O)o2)cc1	MrgX1 antagonist -4.77
Cc1nn(Cc2ccccc2)c(C)c1NC(=O)CSc1n[nH]c(C)c1[N+](=O)[O-]	none
Cc1ccc(C2CC(c3ccc(Br)cc3)=NN2C(=O)CSC2=NN3CCCC(=O)N=C3S2)cc1 (centres undefined)	none
C(=N\Nc1nc(-c2ccccc2)cs1)/c1ccco1	MrgX1 antagonist -6.7
CC(OC(=O)c1cc2c(ccc3ccccc32)oc1=O)c1nc2ccccc2s1 (centres undefined)	none
CCC(=O)Nc1ccccc1C(=O)OCC(=O)c1ccccc1	none
COCCCNC(=O)c1cc2c(=O)n3cc(C)ccc3nc2nc1NCC1CCCO1 (centres undefined)	MrgX1 antagonist -7.55
CC(C)=CCC12Oc3cc(O)ccc3C1(O)Oc1cc3c(c(O)c1C2=O)C=CC(C)(C)O3 (centres undefined)	RGS4 pot -7.29
Cn1c(=O)c(C(=O)NNC(=O)c2ccccc2Cl)c(O)c2ccccc21	MrgX1 ag 29.2
COc1ccc(CNC(=O)C(C#N)c2nc3ccccc3nc2N2CCCC2)cc1 (centres undefined)	MrgX1 antagonist -5.07
CCN(CC)S(=O)(=O)c1ccc2c3c(cccc13)C(=O)N2	none
Cc1cc(-c2ccc(C(C)C)c(S(=O)(=O)N3CCOc4ccccc43)c2)on1	none
O=C(COc1ccc(Cl)cc1Cl)Nc1ccc(CN2CCCCC2)cc1	RGS4 pot -7.1
O=C(O)c1cc(NN=Nc2cccc([N+](=O)[O-])c2)cc([N+](=O)[O-])c1	none
Oc1cc2c(c(Cl)c1O)CCNCC2c1ccccc1 (centres undefined)	none
CN(C)c1ccnc(N(Cc2ccccc2)Cc2ccccc2)c1C#N	RGS4 pot -11
CCN(CC)C(=O)Oc1ccc2oc(=O)cc(-c3cc4cccc(OC)c4o3)c2c1	RGS4 pot -7.21

Screens as filed in PubChem.
